Tests used:
[1] = Percent control of beta-hydroxybutyrate in normal 18 hr-fasted rat model dosed at 100 umol/Kg; format: functional
In short: (§1)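 Male Sprague-Dawley rats fasted 18 h, single oral dose of 100 µmol/kg in 0.5% carboxymethylcellulose/0.2% Tween-80 in water, or vehicle alone, N = 5/group. Serum glucose and β-hydroxybutyrate measured in cardiac-puncture blood at 3 h postdose. Expressed as percent of vehicle control; Student's t-test.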

[2] = Area under the curve was evaluated by plasma concentration and time curve in normal rat after oral dosing of 300 uM/kg; format: ADME, organism-based
In short: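 Normal Sprague-Dawley rats, single oral dose of 300 µmol/kg in 0.5% carboxymethylcellulose/0.2% Tween-80 in water, N = 5/group. Tail-tip blood taken at 2, 4, 7, 8, 24, 36 and 48 h postdose and centrifuged. Plasma AUC0-48h of active metabolite 3.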

[3] = system: Rattus norvegicus; test: Percent efficacy (reduction in blood glucose) at 70 umol/kg in STZ diabetic rats after 8.25 days.; format: functional
In short: (§2)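 Sprague-Dawley rats on a high-fat diet made diabetic with STZ 40 mg/kg i.v. (tail vein). Selected by blood glucose >200 mg/dL at day 5 and by an 18 h fast plus oral dextrose load (1.35 g/kg). Dosed orally once daily for 11 days, 70 µmol/kg in CMC/Tween-80 vehicle, N = 9/group. Food removed during the 0–6 h window. Tail-tip glucose at 6 h postdose on days 8 and 11, expressed as percent efficacy (100% = 60 mg/dL).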

[4] = system: Rattus norvegicus; test: Percent efficacy (reduction in blood glucose) at 70 umol/kg in STZ diabetic rats after 11.25 days.; format: functional; in short: as §2
[5] = Percent control of glucose in normal 18 hr-fasted rat model dosed at 100 umol/Kg; format: functional; in short: as §1
[6] = system: Rattus norvegicus; test: Percent change in testes weight in a 28-day safety study in normal Sprague-Dawley rats at 700 uM/kg/day.; format: functional, Testis
In short: (§3)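 28-day safety study in normal Sprague-Dawley rats dosed daily at 380, 550 or 700 µmol/kg/day. Body weight given as percent of control. Organ weight calculated as [organ/body weight (treated)]/[organ/body weight (control)]. Significance reported at p < 0.05 and p < 0.01.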

[7] = system: Rattus norvegicus; test: Percent change in body weight in a 28-day safety study in normal Sprague-Dawley rats at 700 uM/kg/day.; format: functional; in short: as §3
[8] = system: Rattus norvegicus; test: Percent change in heart weight in a28-day safety study in normal Sprague-Dawley rats at 700 uM/kg/day.; format: functional; in short: as §3
[9] = system: Rattus norvegicus; test: Percent change in liver weight in a 28-day safety study in normal Sprague-Dawley rats at 700 uM/kg/day.; format: functional; in short: as §3
[10] = organism: Rattus norvegicus; test: Effective dose against beta- Hydroxybutyrate in Normal 18 hr-fasted rat model; format: functional
[11] = system: Rattus norvegicus; test: Percent change in heart weight in a 28-day safety study in normal Sprague-Dawley rats at 380 uM/kg/day.; format: functional; in short: as §3
[12] = system: Rattus norvegicus; test: Percent change in body weight in a 28-day safety study in normal Sprague-Dawley rats at 380 uM/kg/day.; format: functional; in short: as §3
[13] = system: Rattus norvegicus; test: Percent change in testes weight in a 28-day safety study in normal Sprague-Dawley rats at 380 uM/kg/day.; format: functional, Testis; in short: as §3
[14] = system: Rattus norvegicus; test: Percent change in liver weight in a 28-day safety study in normal Sprague-Dawley rats at 380 uM/kg/day.; format: functional; in short: as §3
[15] = organism: Rattus norvegicus; test: Effective dose of the compound.; format: functional
[16] = system: Rattus norvegicus; test: Percent change in testes weight in a 28-day safety study in normal Sprague-Dawley rats at 380,550, and 700 uM/kg/day.; format: functional, Testis; in short: as §3
[17] = system: Rattus norvegicus; test: Percent change in heart weight in a 28-day safety study in normal Sprague-Dawley rats at 550 uM/kg/day.; format: functional; in short: as §3
[18] = system: Rattus norvegicus; test: Percent change in liver weight in a 28-day safety study in normal Sprague-Dawley rats at 550 uM/kg/day.; format: functional; in short: as §3

AUC [2]	SMILES	Control [1]	Efficacy [3]	Efficacy [4]	Control [5]	other results
1780 µg·h/mL	CC(C)(C)C(=O)c1ccc(C(=O)OCC(O)COC(=O)c2ccc(C(=O)C(C)(C)C)cc2)cc1	<11.9%	<99.5%	<111.1%	<58.4%	–
–	CC(C)(C)C(=O)c1ccc(COCC2(COCc3ccc(C(=O)C(C)(C)C)cc3)CCCO2)cc1	<12.7%	45.6%	40.1%	<78.1%	–
–	CC(C)(C)C(=O)c1ccc(CSCCSCc2ccc(C(=O)C(C)(C)C)cc2)cc1	82.6%	–	–	79.7%	–
1460 µg·h/mL	CCCCCCCCCCCCCCCC(=O)OCC(COC(=O)c1ccc(C(=O)C(C)(C)C)cc1)OC(=O)CCCCCCCCCCCCCCC (stereo not drawn)	<20.5%	<75.7%	<90.2%	<63%	–
–	CC(C)(C)C(=O)c1ccc(COCCN2CCOCC2)cc1	<23.8%	<-13.1%	-5.9%	98.2%	–
–	CC(C)(C)C(=O)c1ccc(C(=O)OCC(COC(=O)c2ccc(C(=O)C(C)(C)C)cc2)(COC(=O)c2ccc(C(=O)C(C)(C)C)cc2)COC(=O)c2ccc(C(=O)C(C)(C)C)cc2)cc1	96.2%	–	–	109.4%	–
645 µg·h/mL	CCCCCCCCCCCCCCCC(=O)OC(CO)COC(=O)c1ccc(C(=O)C(C)(C)C)cc1 (stereo not drawn)	<22.7%	<69.8%	<64.5%	<60.7%	–
885 µg·h/mL	CCCCCCCCCCCCCCCC(=O)OCC(COC(=O)CCCCCCCCCCCCCCC)OC(=O)c1ccc(C(=O)C(C)(C)C)cc1	<23.6%	62.5%	<84.7%	<60.7%	–
–	CC(C)(C)C(=O)c1ccc(COC/C=C/COCc2ccc(C(=O)C(C)(C)C)cc2)cc1	<15%	1.4%	-5.3%	88.1%	–
1510 µg·h/mL	Cc1ccc(C2(C(C)(C)C)OCCO2)cc1	<12%	<52%	<64%	<58%	Change [6]: <46%; Change [7]: <76%; Change [8]: 92%; Change [9]: 215%
–	CCCCCCCC/C=C/CCCCCCCC(=O)OCC(COCc1ccc(C(=O)C(C)(C)C)cc1)OC(=O)CCCCCCC/C=C/CCCCCCCC (stereo not drawn)	<20.7%	9.5%	21.8%	95.1%	–
1130 µg·h/mL	COCC(COC)OC(=O)c1ccc(C(=O)C(C)(C)C)cc1	<15.5%	<75.8%	54.9%	<69.4%	–
930 µg·h/mL	CCCCCCCCCCCCCCCC(=O)OCC(COC(=O)CCCCCCCCCCCCCCC)OC(=O)CCc1ccc(C(=O)C(C)(C)C)cc1	<24.6%	<84%	<97.5%	<71.6%	–
92 µg·h/mL	CCCCCCCCCCCCCCCC(=O)OCC(COC(=O)CCCCCCCCCCCCCCC)OCc1ccc(C(=O)C(C)(C)C)cc1	<57.2%	24.8%	35.5%	111.6%	ED50 [10]: 127 mg/kg/day
1160 µg·h/mL	CC(C)(C)C(O)c1ccc(C(=O)OCC(COC(=O)c2ccc(C(O)C(C)(C)C)cc2)OC(=O)c2ccc(C(O)C(C)(C)C)cc2)cc1 (stereo not drawn)	<32.5%	49.8%	<61%	<57%	–
–	CC(C)(C)C(=O)c1ccc(CSCc2ccccc2)cc1	59.5%	–	–	68.9%	–
–	CC(C)(C)C(=O)c1ccc(COCC(O)CO)cc1 (stereo not drawn)	<33.5%	5.7%	4.3%	77.6%	–
128 µg·h/mL	CC(C)(C)C(=O)c1ccc(C(=O)OCC(COC(=O)c2ccc(C(=O)C(C)(C)C)cc2)OC(=O)c2ccc(C(=O)C(C)(C)C)cc2)cc1	<22.9%	<103.7%	<103.6%	82.2%	Change [11]: 101%; Change [12]: 95%; Change [13]: 102%; Change [14]: <113%; ED50 [10]: 88 mg/kg/day
–	CC(C)(C)C(=O)c1ccc(COCc2ccc(COCc3ccc(C(=O)C(C)(C)C)cc3)o2)cc1	<17.3%	6.2%	-3.9%	<79.7%	–
–	CCCCCCCCOCC(COCCCCCCCC)OC(=O)c1ccc(C(=O)C(C)(C)C)cc1	<20.1%	–	–	<82.9%	–
–	CC(C)(C)C(=O)c1ccc(C(=O)OCC(CO)(CO)COC(=O)c2ccc(C(=O)C(C)(C)C)cc2)cc1	<14.3%	–	–	<68.9%	ED50 [15]: 3.4 mg/kg/day
1480 µg·h/mL	CC(C)(C)C(=O)c1ccc(C(=O)OC(CO)CO)cc1	<10.9%	<67.4%	<88.1%	<59.3%	–
–	CC(C)(C)C(=O)c1ccc(COCc2cccc(COCc3ccc(C(=O)C(C)(C)C)cc3)n2)cc1	<32.5%	18.2%	-6.8%	98.2%	–
–	CCCCCCCCCCCCCCCC(=O)OCC(COCc1ccc(C(=O)C(C)(C)C)cc1)OC(=O)CCCCCCCCCCCCCCC (stereo not drawn)	<31.2%	0.4%	-46.4%	97.8%	–
1450 µg·h/mL	CC(C)(C)C(=O)c1ccc(C(=O)OCC(O)CO)cc1 (stereo not drawn)	<13.6%	41.6%	<55.1%	<56.1%	–
–	CC(C)(C)C(=O)c1ccc(COCC(COCc2ccc(C(=O)C(C)(C)C)cc2)OCc2ccc(C(=O)C(C)(C)C)cc2)cc1	<19.6%	25.9%	3.8%	74.1%	–
–	CC(C)(C)C(=O)c1ccc(C(=O)OCCC(COC(=O)c2ccc(C(=O)C(C)(C)C)cc2)COC(=O)c2ccc(C(=O)C(C)(C)C)cc2)cc1	<28.8%	–	–	98.6%	Change [16]: 100%; Change [17]: 100%; Change [18]: 101%; ED50 [10]: 96.2 mg/kg/day

Source: ChEMBL document CHEMBL1134343, “Reduction in glucose levels in STZ diabetic rats by 4-(2,2-dimethyl-1-oxopropyl)benzoic acid: a prodrug approach for targeting the liver” (J Med Chem, 2001)
